From ChEMBL document CHEMBL5247578, “Effective synthesis of benzimidazoles-imidazo[1,2-a]pyrazine conjugates: A comparative study of mono-and bis-benzimidazoles for antitumor activity” (Eur J Med Chem, 2019)

Legend:
Assay type in all cases: functional
BT-549 = experiment: Antiproliferative activity against human BT-549 cells assessed as cell growth inhibition at 10 uM incubated for 48 hrs by sulforhodamine B assay relative to control
Method in brief: (§1)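 Single-dose NCI-60 prescreen at 10^-5 M. Cells in RPMI 1640 with 5% FBS and 2 mM L-glutamine, seeded 5,000–40,000 cells/well with 24 h preincubation, then drug exposure for 48 h at 37 °C under 5% CO2. Growth read by SRB staining of TCA-fixed cells at 515 nm against time-zero and untreated controls. Negative growth values denote cell kill.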

MDA-MB-231 = experiment: Antiproliferative activity against human MDA-MB-231 cells assessed as cell growth inhibition at 10 uM incubated for 48 hrs by sulforhodamine B assay relative to control
Method in brief: (§2)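 NCI-60 single-dose screen at 10^-5 M. Cells grown in RPMI 1640 with 5% FBS and 2 mM L-glutamine, plated at 5,000–40,000 cells/well, and preincubated 24 h. Drug (DMSO stock) added and incubated 48 h at 37 °C, 5% CO2. Adherent cells fixed with cold TCA, stained with 0.4% SRB in 1% acetic acid, dye solubilized in 10 mM trizma base, A515 read. Percent growth taken against time-zero and untreated control.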

MCF7 = experiment: Antiproliferative activity against human MCF7 cells assessed as cell growth inhibition at 10 uM incubated for 48 hrs by sulforhodamine B assay relative to control; method in brief: as §2
UO-31 = experiment: Antiproliferative activity against human UO-31 cells assessed as cell growth inhibition at 10 uM incubated for 48 hrs by sulforhodamine B assay relative to control; method in brief: as §2
TK-10 = experiment: Antiproliferative activity against human TK-10 cells assessed as cell growth inhibition at 10 uM incubated for 48 hrs by sulforhodamine B assay relative to control; method in brief: as §2
SN12C = experiment: Antiproliferative activity against human SN12C cells assessed as cell growth inhibition at 10 uM incubated for 48 hrs by sulforhodamine B assay relative to control; method in brief: as §2
786-0 = experiment: Antiproliferative activity against human 786-0 cells assessed as cell growth inhibition at 10 uM incubated for 48 hrs by sulforhodamine B assay relative to control; method in brief: as §1
SK-OV-3 = experiment: Antiproliferative activity against human SK-OV-3 cells assessed as cell growth inhibition at 10 uM incubated for 48 hrs by sulforhodamine B assay relative to control; method in brief: as §2
NCI/ADR-RES = experiment: Antiproliferative activity against human NCI/ADR-RES cells assessed as cell growth inhibition at 10 uM incubated for 48 hrs by sulforhodamine B assay relative to control; method in brief: as §2
OVCAR-4 = experiment: Antiproliferative activity against human OVCAR-4 cells assessed as cell growth inhibition at 10 uM incubated for 48 hrs by sulforhodamine B assay relative to control; method in brief: as §2
IGROV-1 [1] = experiment: Antiproliferative activity against human IGROV-1 cells assessed as cell growth inhibition at 10 uM incubated for 48 hrs by sulforhodamine B assay relative to control; method in brief: as §2
UACC-257 = experiment: Antiproliferative activity against human UACC-257 cells assessed as cell growth inhibition at 10 uM incubated for 48 hrs by sulforhodamine B assay relative to control; method in brief: as §2
SK-MEL-5 = experiment: Antiproliferative activity against human SK-MEL-5 cells assessed as cell growth inhibition at 10 uM incubated for 48 hrs by sulforhodamine B assay relative to control; method in brief: as §2
SK-MEL-28 = experiment: Antiproliferative activity against human SK-MEL-28 cells assessed as cell growth inhibition at 10 uM incubated for 48 hrs by sulforhodamine B assay relative to control; method in brief: as §2
MDA-MB-435 = experiment: Antiproliferative activity against human MDA-MB-435 cells assessed as cell growth inhibition at 10 uM incubated for 48 hrs by sulforhodamine B assay relative to control; method in brief: as §2
SNB-19 = experiment: Antiproliferative activity against human SNB-19 cells assessed as cell growth inhibition at 10 uM incubated for 48 hrs by sulforhodamine B assay relative to control; method in brief: as §2
SF-539 = experiment: Antiproliferative activity against human SF-539 cells assessed as cell growth inhibition at 10 uM incubated for 48 hrs by sulforhodamine B assay relative to control; method in brief: as §2
SF-295 = experiment: Antiproliferative activity against human SF-295 cells assessed as cell growth inhibition at 10 uM incubated for 48 hrs by sulforhodamine B assay relative to control; method in brief: as §2
HCT-15 = experiment: Antiproliferative activity against human HCT-15 cells assessed as cell growth inhibition at 10 uM incubated for 48 hrs by sulforhodamine B assay relative to control
Method in brief: (§3)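 NCI-60 one-dose prescreen at 10^-5 M. Cells grown in RPMI 1640 with 5% FBS and 2 mM glutamine, preincubated 24 h, then exposed 48 h at 37 °C. Adherent lines TCA-fixed, SRB-stained, A515 read. Growth percent relative to time-zero and control; negative values mean cell kill.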

COLO 205 = experiment: Antiproliferative activity against human COLO 205 cells assessed as cell growth inhibition at 10 uM incubated for 48 hrs by sulforhodamine B assay relative to control; method in brief: as §1
NCI-H322M = experiment: Antiproliferative activity against human NCI-H322M cells assessed as cell growth inhibition at 10 uM incubated for 48 hrs by sulforhodamine B assay relative to control; method in brief: as §2
NCI-H23 = experiment: Antiproliferative activity against human NCI-H23 cells assessed as cell growth inhibition at 10 uM incubated for 48 hrs by sulforhodamine B assay relative to control; method in brief: as §2
NCI-H226 = experiment: Antiproliferative activity against human NCI-H226 cells assessed as cell growth inhibition at 10 uM incubated for 48 hrs by sulforhodamine B assay relative to control; method in brief: as §2
HOP-92 = experiment: Antiproliferative activity against human HOP-92 cells assessed as cell growth inhibition at 10 uM incubated for 48 hrs by sulforhodamine B assay relative to control; method in brief: as §3
MOLT-4 = experiment: Antiproliferative activity against human MOLT-4 cells assessed as cell growth inhibition at 10 uM incubated for 48 hrs by sulforhodamine B assay relative to control; method in brief: as §2
K562 = experiment: Antiproliferative activity against human K562 cells assessed as cell growth inhibition at 10 uM incubated for 48 hrs by sulforhodamine B assay relative to control; method in brief: as §2
CAKI-1 = experiment: Antiproliferative activity against human CAKI-1 cells assessed as cell growth inhibition at 10 uM incubated for 48 hrs by sulforhodamine B assay relative to control; method in brief: as §1
HCC 2998 = experiment: Antiproliferative activity against human HCC 2998 cells assessed as cell growth inhibition at 10 uM incubated for 48 hrs by sulforhodamine B assay relative to control; method in brief: as §3
HOP-62 = experiment: Antiproliferative activity against human HOP-62 cells assessed as cell growth inhibition at 10 uM incubated for 48 hrs by sulforhodamine B assay relative to control; method in brief: as §3
IGROV-1 [2] = experiment: Growth inhibition against human IGROV-1 cells incubated for 48 hrs by sulforhodamine B assay
SF-268 = experiment: Antiproliferative activity against human SF-268 cells assessed as cell growth at 0.0000001 M incubated for 48 hrs by SRB assay relative to control; details: dose 100 nM, read-out: Activity
Malme-3M = experiment: Antiproliferative activity against human Malme-3M cells assessed as cell growth inhibition at 10 uM incubated for 48 hrs by sulforhodamine B assay relative to control; method in brief: as §2

SMILES	inhibition at 10 µM (BT-549) [%]	inhibition at 10 µM (MDA-MB-231) [%]	inhibition at 10 µM (MCF7) [%]	inhibition at 10 µM (UO-31) [%]	inhibition at 10 µM (TK-10) [%]	inhibition at 10 µM (SN12C) [%]	inhibition at 10 µM (786-0) [%]	inhibition at 10 µM (SK-OV-3) [%]	inhibition at 10 µM (NCI/ADR-RES) [%]	inhibition at 10 µM (OVCAR-4) [%]	inhibition at 10 µM (IGROV-1 [1]) [%]	inhibition at 10 µM (SK-MEL-5) [%]	inhibition at 10 µM (SK-MEL-28) [%]	inhibition at 10 µM (MDA-MB-435) [%]	inhibition at 10 µM (SNB-19) [%]	inhibition at 10 µM (SF-539) [%]	inhibition at 10 µM (SF-295) [%]	inhibition at 10 µM (HCT-15) [%]	inhibition at 10 µM (COLO 205) [%]	inhibition at 10 µM (NCI-H322M) [%]	further results
c1ccc(-c2cn3ccnc3c(-c3ccc4ncn(C5CCCCC5)c4c3)n2)cc1	57.1	41.5	38	55.1	2.26	28.8	36.8	7.52	50.5	34.5	11.9	36.5	18	28.7	22.9	27.8	39.8	51.6	20.7	5.25	inhibition at 10 µM (UACC-257): 5.22%; inhibition at 10 µM (NCI-H23): 45.3%; inhibition at 10 µM (NCI-H226): 33.9%; inhibition at 10 µM (HOP-92): 53.7%; inhibition at 10 µM (MOLT-4): 67.7%; inhibition at 10 µM (K562): 70.6%
CCc1ccc(-c2cn3ccnc3c(-c3ccc4ncn(Cc5ccccc5)c4c3)n2)cc1	15.9	43.2	58	57.9	15.5	22.5	38.1	0.55	41.2	35.1	25	47.9	19.1	50.9	20.9	21.2	51.2	74.7	34.2	0.89	inhibition at 10 µM (CAKI-1): 47.9%; inhibition at 10 µM (HCC 2998): 25.2%; inhibition at 10 µM (NCI-H23): 23%; inhibition at 10 µM (NCI-H226): 1.48%; inhibition at 10 µM (HOP-92): 36.1%; inhibition at 10 µM (HOP-62): 17.9%; inhibition at 10 µM (MOLT-4): 54.2%
COc1ccc(-c2cn3ccnc3c(-c3ccc4ncn(C5CCCCC5)c4c3)n2)cc1	68.9	71.1	80.2	61.5	18.5	63.6	83.2	74.3	87.2	46.4	53.4	92.3	47.7	-18.6	68.4	-43.4	92.5	78.8	-8.01	31.5	GI50 (IGROV-1 [2]): 921 nM; inhibition at 10 µM (UACC-257): 26.3%; inhibition at 10 µM (HCC 2998): 62.6%; inhibition at 10 µM (NCI-H23): 62.1%; inhibition at 10 µM (NCI-H226): 35.9%; inhibition at 10 µM (HOP-92): 52.3%; inhibition at 10 µM (MOLT-4): 82.8%; inhibition at 10 µM (K562): 92%; growth at 0.1 µM (SF-268): 92%
c1cn2cc(-c3ccc4ncn(C5CCCCC5)c4c3)nc(-c3ccc4ncn(C5CCCCC5)c4c3)c2n1	38.3	49.2	45	68.8	14.4	42.7	34.3	14.8	48.8	22.8	60.8	55.7	24.4	60.2	41.2	16.7	44	57.1	22.4	39.1	inhibition at 10 µM (CAKI-1): 54.6%; inhibition at 10 µM (UACC-257): 35.5%; inhibition at 10 µM (Malme-3M): 7.04%; inhibition at 10 µM (HCC 2998): 17.7%; inhibition at 10 µM (NCI-H23): 28.2%; inhibition at 10 µM (NCI-H226): 46.7%; inhibition at 10 µM (HOP-62): 42.6%; inhibition at 10 µM (MOLT-4): 79.1%; inhibition at 10 µM (K562): 69.8%
